Experimental data taken from ChEMBL document CHEMBL1148329, “Synthesis and structure-activity studies on N-[5-(1H-imidazol-4-yl)-5,6,7,8-tetrahydro-1-naphthalenyl]methanesulfonamide, an imidazole-containing alpha(1A)-adrenoceptor agonist” (J Med Chem, 2004).
The source made the active and inactive calls. The calls are words filed in the database; no cut-off is given here.

Legend:
Canis familiaris [1] = experiment: Uroselectivity was determined by measuring effective dose required for 5 mmHg increase of intraurethral pressure (IUP) in vivo in dog; IA = Inactive; type: functional, organism-based; conditions: Canis lupus familiaris
How it was run: (§1)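 Dog model recording intraurethral pressure (IUP) and mean arterial pressure (MAP) simultaneously. Increasing iv doses given, maximal effect of each dose taken. Doses giving a 5 mmHg rise in IUP (ED Δ5) or 20 mmHg rise in MAP (ED Δ20) were calculated, in nmol/kg ± SEM, n ≥ 4 (2 or 3 where footnoted).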

Canis familiaris [2] = experiment: Uroselectivity was determined by measuring effective dose required for 20 mmHg increase of mean arterial pressure (MAP) in vivo in dog; IA = Inactive; type: functional, organism-based; conditions: Canis lupus familiaris; Artery; how it was run: as §1
[3] = target: T1, Alpha-1A adrenergic receptor (Oryctolagus cuniculus) (UniProt O02824); experiment: Efficacy relative to phenylephrine (PE) to constrict tissue containing the alpha-1A adrenergic receptor in rabbit urethra; type: functional, tissue-based
T1 sequence (whole entry): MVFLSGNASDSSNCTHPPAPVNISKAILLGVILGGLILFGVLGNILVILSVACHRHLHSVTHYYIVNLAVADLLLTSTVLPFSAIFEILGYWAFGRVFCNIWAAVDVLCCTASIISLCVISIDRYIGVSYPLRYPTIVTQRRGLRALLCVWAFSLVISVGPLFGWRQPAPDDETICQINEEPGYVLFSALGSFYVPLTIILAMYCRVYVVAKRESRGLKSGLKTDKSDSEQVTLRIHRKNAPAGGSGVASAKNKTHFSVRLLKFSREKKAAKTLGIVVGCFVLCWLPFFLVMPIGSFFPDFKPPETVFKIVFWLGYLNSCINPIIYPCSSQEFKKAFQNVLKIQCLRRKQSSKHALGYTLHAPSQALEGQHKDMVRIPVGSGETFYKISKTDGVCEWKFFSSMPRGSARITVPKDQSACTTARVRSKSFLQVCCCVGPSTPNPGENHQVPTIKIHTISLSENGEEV
How it was run: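 α1-agonist dose–response curves in isolated tissue: rabbit urethra (α1A), rat spleen (α1B), rat aorta (α1D). Agonist potency and efficacy read from the concentration–response curves.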

[4] = target: Alpha-1A adrenergic receptor (Oryctolagus cuniculus) (UniProt O02824); experiment: Functional agonism of the compounds to constrict tissue containing the alpha-1A adrenergic receptor in rabbit urethra; Inactive
[5] = target: Alpha adrenergic receptor 1A and 1D (Rattus norvegicus) (UniProt P23944+P43140); experiment: Selectivity is ratio of pKi (binding affinity) of Alpha-1D to that of alpha1A; type: protein assay
[6] = target: Alpha adrenergic receptor 1A and 1B (Rattus norvegicus) (UniProt P15823+P43140); experiment: Selectivity is ratio of pKi (binding affinity) of alpha-1B receptor to that of alpha-1A receptor.; type: protein assay
[7] = target: T2, Alpha-1A adrenergic receptor (Bos taurus, UniProt P18130); experiment: In vitro binding affinity towards alpha-1A adrenergic receptor of bovine clone in radioligand binding assay
T2 sequence (P18130 whole entry): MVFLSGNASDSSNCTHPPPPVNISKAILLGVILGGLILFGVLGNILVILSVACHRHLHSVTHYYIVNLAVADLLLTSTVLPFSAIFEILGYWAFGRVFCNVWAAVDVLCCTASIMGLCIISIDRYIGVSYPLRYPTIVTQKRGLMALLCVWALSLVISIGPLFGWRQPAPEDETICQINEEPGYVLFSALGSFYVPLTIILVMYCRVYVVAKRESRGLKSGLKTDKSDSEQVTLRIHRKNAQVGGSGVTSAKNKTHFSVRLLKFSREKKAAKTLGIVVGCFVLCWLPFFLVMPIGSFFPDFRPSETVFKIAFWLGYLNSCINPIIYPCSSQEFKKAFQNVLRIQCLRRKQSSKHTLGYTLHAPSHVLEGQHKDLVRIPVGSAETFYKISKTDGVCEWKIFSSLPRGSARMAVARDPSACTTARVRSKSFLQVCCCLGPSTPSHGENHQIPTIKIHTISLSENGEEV

[8] = target: T3, Alpha-1B adrenergic receptor (Mesocricetus auratus, UniProt P18841); experiment: In vitro binding affinity towards alpha-1B adrenergic receptor of hamster clone in radioligand binding assay; type: single protein
T3 sequence (P18841 whole entry): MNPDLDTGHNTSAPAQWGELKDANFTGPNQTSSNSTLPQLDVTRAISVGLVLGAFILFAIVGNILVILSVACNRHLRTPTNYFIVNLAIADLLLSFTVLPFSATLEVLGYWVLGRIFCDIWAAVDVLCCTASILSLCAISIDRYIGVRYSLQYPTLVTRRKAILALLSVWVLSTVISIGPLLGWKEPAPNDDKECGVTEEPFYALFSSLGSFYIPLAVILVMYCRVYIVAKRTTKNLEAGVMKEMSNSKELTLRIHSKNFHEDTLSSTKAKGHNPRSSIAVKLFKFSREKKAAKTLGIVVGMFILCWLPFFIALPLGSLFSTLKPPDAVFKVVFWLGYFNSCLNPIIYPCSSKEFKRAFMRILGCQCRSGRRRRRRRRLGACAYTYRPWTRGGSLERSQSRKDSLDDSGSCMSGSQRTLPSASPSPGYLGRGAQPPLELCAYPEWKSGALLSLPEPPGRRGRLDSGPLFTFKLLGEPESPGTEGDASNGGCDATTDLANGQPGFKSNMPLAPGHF
How it was run: (§2)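 Radioligand binding at α1 subtypes: α1A from rat submaxillary gland, α1B hamster clone, α1D rat clone. Run essentially per an earlier method.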

[9] = target: T4, Alpha-1D adrenergic receptor (Rattus norvegicus, UniProt P23944); experiment: In vitro binding affinity towards alpha-1D adrenergic receptor of rat clone in radioligand binding assay; how it was run: as §2
T4 sequence (P23944 whole entry): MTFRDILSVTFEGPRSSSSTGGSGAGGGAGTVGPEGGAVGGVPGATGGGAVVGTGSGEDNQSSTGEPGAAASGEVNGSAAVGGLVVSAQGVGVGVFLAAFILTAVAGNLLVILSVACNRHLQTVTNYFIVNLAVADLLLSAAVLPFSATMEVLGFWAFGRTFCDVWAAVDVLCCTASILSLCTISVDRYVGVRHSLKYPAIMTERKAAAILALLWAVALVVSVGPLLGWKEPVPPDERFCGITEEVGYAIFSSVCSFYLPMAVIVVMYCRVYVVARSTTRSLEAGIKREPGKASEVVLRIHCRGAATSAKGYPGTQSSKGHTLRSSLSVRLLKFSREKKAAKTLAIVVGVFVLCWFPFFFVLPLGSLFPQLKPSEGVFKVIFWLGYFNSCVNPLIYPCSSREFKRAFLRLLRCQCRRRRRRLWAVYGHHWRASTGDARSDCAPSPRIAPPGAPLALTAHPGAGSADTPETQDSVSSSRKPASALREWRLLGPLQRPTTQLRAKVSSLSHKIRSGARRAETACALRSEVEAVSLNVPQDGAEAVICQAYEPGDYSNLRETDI

Chain of Alpha adrenergic receptor 1A and 1B (Rattus norvegicus) (P15823 whole entry, looked up): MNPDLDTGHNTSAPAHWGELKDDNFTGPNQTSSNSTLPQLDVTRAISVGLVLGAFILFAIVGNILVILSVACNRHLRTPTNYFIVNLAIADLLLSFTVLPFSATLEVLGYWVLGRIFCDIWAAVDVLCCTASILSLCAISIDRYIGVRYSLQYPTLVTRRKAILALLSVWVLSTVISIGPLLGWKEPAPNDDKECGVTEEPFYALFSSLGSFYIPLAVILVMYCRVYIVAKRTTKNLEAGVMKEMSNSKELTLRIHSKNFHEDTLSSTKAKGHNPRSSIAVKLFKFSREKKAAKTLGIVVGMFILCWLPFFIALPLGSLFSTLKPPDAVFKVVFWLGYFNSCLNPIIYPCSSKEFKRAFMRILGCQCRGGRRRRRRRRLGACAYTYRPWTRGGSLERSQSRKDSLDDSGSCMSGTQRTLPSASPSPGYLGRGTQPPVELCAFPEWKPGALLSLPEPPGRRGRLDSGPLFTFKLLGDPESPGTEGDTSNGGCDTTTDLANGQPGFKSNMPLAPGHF
Chain of Alpha adrenergic receptor 1A and 1B (Rattus norvegicus) (P43140 whole entry, looked up): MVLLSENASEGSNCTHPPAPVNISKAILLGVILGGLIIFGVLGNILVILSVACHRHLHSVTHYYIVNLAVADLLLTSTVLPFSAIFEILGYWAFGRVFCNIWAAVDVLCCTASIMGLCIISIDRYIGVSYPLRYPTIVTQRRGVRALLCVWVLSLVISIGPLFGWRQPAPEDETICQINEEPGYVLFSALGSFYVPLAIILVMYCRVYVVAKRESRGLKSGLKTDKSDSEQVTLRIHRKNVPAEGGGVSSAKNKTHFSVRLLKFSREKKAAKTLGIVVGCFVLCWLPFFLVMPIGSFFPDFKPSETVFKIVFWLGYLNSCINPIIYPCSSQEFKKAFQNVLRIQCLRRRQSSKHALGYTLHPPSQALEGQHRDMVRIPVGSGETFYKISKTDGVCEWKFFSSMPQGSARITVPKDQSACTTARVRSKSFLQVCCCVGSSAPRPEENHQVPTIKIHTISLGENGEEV

| SMILES | ED delta5 (Canis familiaris [1]) | ED delta20 (Canis familiaris [2]) | Efficacy [3] | pD2 [4] | Selectivity [5] | Selectivity [6] | Ki [7] | Ki [8] | Ki [9] |
| --- | --- | --- | --- | --- | --- | --- | --- | --- | --- |
| Cn1cnc(C2CCCc3c(NS(C)(=O)=O)cccc32)c1 (stereo unspecified) | inactive | inactive | 40% |  |  |  |  |  |  |
| CS(=O)(=O)Nc1cccc2c1CCC=C2c1c[nH]cn1 | inactive | inactive |  |  |  |  |  |  |  |
| O=S(=O)(Nc1cccc2c1CCCC2c1c[nH]cn1)c1ccc2ccccc2c1 (stereo unspecified) |  |  |  | inactive | 0.4 | 1 | 692 nM | 214 nM | 100 nM |
